Laboratory results reported in ChEMBL document CHEMBL1124070, “Potential anticancer agents: 5-(N-substituted-aminocarbonyl)- and 5-(N-substituted-aminothiocarbonyl)-5,6,7,8-tetrahydrofolic acids” (J Med Chem, 1988).
Calls of active or inactive are those of the source. No cut-off for these calls is given here.

Tests used:
HEp-2 [1] = experiment: Dose of compound required to inhibit colony formation of H.Ep-2 cells; type: functional, cell-based; details: Homo sapiens
How it was run: (§1)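 Colony-forming viability assay in H.Ep.-2 cells. The ED50 is the concentration that inhibits colony formation by 50%.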

HEp-2 [2] = experiment: Effective dose required to inhibit colony formation of H.Ep-2 cells; type: functional; details: Homo sapiens, read-out: ED50 (the source's name); how it was run: as §1
P388 = experiment: Compound was tested for cytotoxicity against P388 cells; IA=Inactive; type: functional, cell-based; details: Mus musculus
[3] = Compound was tested for activity against 10 isolated folate-utilizing enzymes; IA=Inactive
L1210 = experiment: Compound was tested for activity against L1210 cells in mice; IA=Inactive; type: functional, cell-based; details: Mus musculus

Q: Which IC50 (HEp-2 [1]) does the source give for `CCOC(=O)CCCCCC/N=C(\S)N1c2c(O)nc(N)nc2NCC1CNc1ccc(C(=O)NC(CCC(=O)O)C(=O)O)cc1` (stereo not given) here?
A: > 25 µM

Q: What does the source list for `CCOC(=O)CCCCCCCCNC(=O)N1c2c(O)nc(N)nc2NCC1CNc1ccc(C(=O)NC(CCC(=O)O)C(=O)O)cc1` (stereo not given)?
A: EC50 (HEp-2 [2]): 35 µM; Cytotoxicity (P388): inactive

Q: With `Nc1nc(O)c2c(n1)NCC(CNc1ccc(C(=O)NC(CCC(=O)O)C(=O)O)cc1)N2/C(S)=N/c1ccccc1` (stereo not given) as the compound, how does the Activity [3] read?
A: inactive

Q: What about the Cytotoxicity (L1210) of the same compound?
A: inactive

Q: With `CCOC(=O)CCCCCCNC(=O)N1c2c(O)nc(N)nc2NCC1CNc1ccc(C(=O)NC(CCC(=O)O)C(=O)O)cc1` (stereo not given) as the compound, how does the EC50 (HEp-2 [2]) read?
A: 4 µM

Q: What about the Cytotoxicity (P388) of the same compound?
A: inactive

Q: With `CCOC(=O)CCCCCNC(=O)N1c2c(O)nc(N)nc2NCC1CNc1ccc(C(=O)NC(CCC(=O)O)C(=O)O)cc1` (stereo not given) as the compound, how does the EC50 (HEp-2 [2]) read?
A: 13 µM

Q: What about the Cytotoxicity (P388) of the same compound?
A: inactive

Q: For `CCOC(=O)CCCCCCCNC(=O)N1c2c(O)nc(N)nc2NCC1CNc1ccc(C(=O)NC(CCC(=O)O)C(=O)O)cc1` (stereo not given), which EC50 (HEp-2 [2]) is on record?
A: 24 µM

Q: With `CCOC(=O)CCCCCCCC/N=C(\S)N1c2c(O)nc(N)nc2NCC1CNc1ccc(C(=O)NC(CCC(=O)O)C(=O)O)cc1` (stereo not given) as the compound, how does the IC50 (HEp-2 [1]) read?
A: > 25 µM

Q: What about the Cytotoxicity (P388) of the same compound?
A: inactive

Q: For `Nc1nc(O)c2c(n1)NCC(CNc1ccc(C(=O)NC(CCC(=O)O)C(=O)O)cc1)N2C(=O)NCCCl` (stereo not given), which Activity [3] is on record?
A: inactive

Q: What about the Cytotoxicity (L1210) of the same compound?
A: inactive

Q: Which IC50 (HEp-2 [1]) does the source give for `CCOC(=O)CCCCCCC/N=C(\S)N1c2c(O)nc(N)nc2NCC1CNc1ccc(C(=O)NC(CCC(=O)O)C(=O)O)cc1` (stereo not given) here?
A: > 25 µM

Q: Which Activity [3] does the source give for `NC(=O)N1c2c(O)nc(N)nc2NCC1CNc1ccc(C(=O)NC(CCC(=O)O)C(=O)O)cc1` (stereo not given) here?
A: inactive

Q: And the Cytotoxicity (L1210)?
A: inactive

Q: For `CC/N=C(\S)N1c2c(O)nc(N)nc2NCC1CNc1ccc(C(=O)NC(CCC(=O)O)C(=O)O)cc1` (stereo not given), which Activity [3] is on record?
A: inactive

Q: And the Cytotoxicity (L1210)?
A: inactive

Q: For `CCOC(=O)CCCCC/N=C(\S)N1c2c(O)nc(N)nc2NCC1CNc1ccc(C(=O)NC(CCC(=O)O)C(=O)O)cc1` (stereo not given), which IC50 (HEp-2 [1]) is on record?
A: > 25 µM
